Key:
DU145 xenografts = assay: Anti-tumor activity in human prostate cancer DU145 xenografts in nude mice; assay type: in vivo, human tumor in BALB/c-nu/nu mice; conditions: taxol alone, 60 mg/kg i.v. day 0; data not shown
Method in brief: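 DU145 cells implanted s.c. into right flank of 5–6-week-old male BALB/c nude mice; tumor pieces passaged s.c. into new mice. At ~100 mm3 (day 0), six mice/group. Taxol 60 mg/kg i.v. on day 0; test compound or vehicle given intratumorally on days 0 and 5. Caliper volume = longest × shortest²/2; body weight tracked; Student's t test.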

DU145 cells [1] = assay: Apoptosis of DU145 cells; assay type: cell-based, human; conditions: 20 μM peptide, 72 h; flow cytometry (Fig. 3A)
endogenous p27^Kip1 = assay type: cell-based, human; conditions: 20 μM FITC-labeled peptide, 24 h (Fig. 2B)
Method in brief: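 DU145 cells (RPMI 1640, 10% FBS, 100 ug/ml kanamycin, 5% CO2) were exposed to 20 uM FITC-labeled cell-permeable peptides, or no peptide, for 24 h. Whole lysates or separated cytoplasmic and nuclear fractions were immunoblotted for endogenous p27Kip1 using nitrocellulose and ECL, with β-actin and topoisomerase II as markers. For localization, cells were formaldehyde-fixed, stained with anti-p27Kip1 and Alexa Fluor 568 secondary, and counterstained with Hoechst 33342.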

DU145 cells [2] = assay: Flow cytometric cell cycle analysis of DU145 cells; assay type: cell-based, human; conditions: 20 μM peptide, 24 h (Fig. 2A)
DU145 cells [3] = assay type: cell-based, human; conditions: for intracellular accumulation, fluorescence microscopy: 20 µM FITC-labeled peptide, 4 h (Fig. S1A; method section: 10 μM)
Method in brief: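 FITC-labeled peptides were added to the DU145 culture medium at 10 um and incubated for 4 h. Intracellular distribution of fluorescein was then imaged by fluorescence microscopy with a CCD camera.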

Compound	inhibitory effect on tumor growth, given alone (DU145 xenografts)	increase in the sub-G1 fraction (DU145 cells [1])	expression of p27^Kip1 (endogenous p27^Kip1)	increase in the number of cells in G1 phase (DU145 cells [2])	intracellular accumulation, fluorescence microscopy (DU145 cells [3])	intracellular accumulation, flow cytometric analysis (DU145 cells [3]; FITC-labeled peptide (Fig. S1B))
CC(=O)O[C@H]1C(=O)[C@@]2(C)[C@H]([C@H](OC(=O)c3ccccc3)[C@]3(O)C[C@H](OC(=O)[C@H](O)[C@@H](NC(=O)c4ccccc4)c4ccccc4)C(C)=C1C3(C)C)[C@]1(OC(C)=O)CO[C@@H]1C[C@@H]2O [taxol]	did not show an inhibitory effect	–	–	–	–	–
GGGRRRRRRGC-KKPGLDRDQT [R8-T198mu]	–	not with R8-T198mu	not R8-T198mu enhances the expression of p27^Kip1	not with Arg^8 and R8-T198mu	had accumulated in cells	had accumulated almost equally in cells
GGGRRRRRRRRGC [Arg^8, reference compound]	–	–	–	not with Arg^8 and R8-T198mu	had accumulated in cells	–

— paper PMC3024764 (The Journal of Biological Chemistry, 2010)
